Measured values published in paper PMC3553987 (Nucleic Acids Research, 2012).

Assays:
STAT3 = details: STAT3, at this concentration (20 µM), in cells and in vivo; cited from earlier work
P-STAT1 = biological target: T1, P-STAT1 (Homo sapiens, UniProt P42224); assay: TIRF-PBM: inhibition of P-STAT1 equilibrium binding to DNA array; details: 20 µM compound, 50 nM P-STAT1
T1 sequence (P42224 1-750): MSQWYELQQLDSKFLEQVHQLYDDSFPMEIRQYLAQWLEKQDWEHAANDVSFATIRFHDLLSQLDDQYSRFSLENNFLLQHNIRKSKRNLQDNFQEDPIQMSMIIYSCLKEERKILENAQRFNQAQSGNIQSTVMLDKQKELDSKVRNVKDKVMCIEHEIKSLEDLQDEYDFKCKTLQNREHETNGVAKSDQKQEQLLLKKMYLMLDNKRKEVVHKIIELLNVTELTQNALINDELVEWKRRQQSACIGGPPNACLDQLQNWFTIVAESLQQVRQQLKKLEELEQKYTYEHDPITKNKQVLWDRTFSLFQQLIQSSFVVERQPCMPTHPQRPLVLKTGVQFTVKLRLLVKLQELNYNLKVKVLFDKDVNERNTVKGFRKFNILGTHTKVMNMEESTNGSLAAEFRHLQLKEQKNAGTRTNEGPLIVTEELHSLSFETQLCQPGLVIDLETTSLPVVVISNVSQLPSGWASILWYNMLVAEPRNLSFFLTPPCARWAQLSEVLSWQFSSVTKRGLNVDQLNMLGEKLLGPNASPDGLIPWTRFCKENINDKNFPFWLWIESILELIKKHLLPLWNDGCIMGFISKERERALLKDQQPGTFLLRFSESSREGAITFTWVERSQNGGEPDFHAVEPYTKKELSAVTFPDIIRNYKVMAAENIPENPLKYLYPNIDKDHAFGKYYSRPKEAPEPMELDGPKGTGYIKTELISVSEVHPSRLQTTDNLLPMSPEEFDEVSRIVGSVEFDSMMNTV
Summary of the method: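 Phosphorylated STAT1 (50 nM), amine-labelled with DyLight dyes, with test compound (20 μM final, from 5 mM DMSO stock). Flowed >30 min at 25°C over dsDNA hydrogel microarray; TIRF read, 20 s exposures. Intensities from 5–10 replicate spots, binned as GAS palindrome with 3-nt spacer, half-GAS, or absent/misspaced GAS.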

Myc/Max [1] = biological target: Myc/Max (Homo sapiens, UniProt P01106); assay: TIRF-PBM: inhibition of Myc/Max equilibrium binding to DNA array; details: 50 μM Mycro3, 10 nM Myc/Max
Summary of the method: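 DyLight-labelled Myc/Max (His-tagged c-Myc and Max expressed separately in E. coli, then denatured and renatured together) with test compound (5 mM DMSO stock, 50 μM final). Equilibrium intensity from 5–10 replicate spots; E-box consensus vs mutated/absent bins compared by two-tailed t-test with Welch's correction.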

Myc/Max [2] = details: read-out: reported IC50; obtained with a cognate-binding site; cited from earlier work

Myc/Max (Homo sapiens, UniProt P01106), sequence (P01106 whole entry): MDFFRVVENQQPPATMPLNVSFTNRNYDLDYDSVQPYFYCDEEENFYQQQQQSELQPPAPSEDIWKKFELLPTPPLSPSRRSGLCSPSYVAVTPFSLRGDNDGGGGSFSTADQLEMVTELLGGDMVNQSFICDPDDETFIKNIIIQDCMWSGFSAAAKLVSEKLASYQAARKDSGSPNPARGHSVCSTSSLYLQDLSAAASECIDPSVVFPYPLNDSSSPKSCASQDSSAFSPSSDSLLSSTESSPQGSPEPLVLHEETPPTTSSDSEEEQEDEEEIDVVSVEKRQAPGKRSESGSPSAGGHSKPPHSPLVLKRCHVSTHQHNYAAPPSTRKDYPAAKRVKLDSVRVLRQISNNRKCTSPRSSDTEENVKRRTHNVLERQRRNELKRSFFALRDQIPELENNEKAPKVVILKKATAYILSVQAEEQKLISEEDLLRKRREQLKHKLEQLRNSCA

Row | SMILES | DNA binding, % of normal activity (STAT3) [%] | adjusted binding intensity at 'Half Sites' (P-STAT1) [%] | adjusted binding intensity at 'Poor Affinity' sites (P-STAT1) [%] | average adjusted binding intensity at 'High Affinity' sites, % of the no-inhibitor control (P-STAT1) [%] | fold reduction in binding at 'High Affinity' sites (P-STAT1) [fold] | Myc/Max binding intensity at 'high affinity' sites, % signal (Myc/Max [1]) [%] | Myc/Max binding signal at weaker affinity sites (Myc/Max [1]) [%] | IC50 (Myc/Max [2]) [µM]
1 | CC(=O)c1cccc2c1C(=O)c1cccc(O)c1C2=O [LLL3] | ~40 | 59.4 ± 15.5 | 42.4 ± 13.1 | 12.6 ± 4.9 | ~8 | – | – | –
2 | CCOC(=O)c1cnn(-c2ccccc2)c1NC(=O)c1cc2nc(-c3ccco3)cc(C(F)(F)Cl)n2n1 [Mycro3] | – | – | – | – | – | 68.5 ± 10.6 | 66.2 ± 23.7 | 40 ± 13
